Reference: ChEMBL document CHEMBL1124553, “Brain-specific chemical delivery systems for beta-lactam antibiotics. In vitro and in vivo studies of some dihydropyridine and dihydroisoquinoline derivatives of benzylpenicillin in rats” (J Med Chem, 1989)

Legend:
[1] = Half-life for disappearance of compound from dog whole blood; format: ADME, organism-based, Canis lupus familiaris
Method in brief: (§1)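 Freshly collected whole blood, or 10% w/v brain homogenate in pH 7.4 phosphate buffer (ionic strength 0.15), was prewarmed to 37 °C. Compound was spiked from an 8 mM DMSO stock to 40 µM final. Timed samples were quenched in 8% DMSO/acetonitrile, centrifuged, filtered and analyzed by reversed-phase C8 HPLC with UV detection. K came from linear regression of log peak height versus time, with t1/2 derived from it. Values are mean ± SE of three determinations in different animal samples.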

[2] = Half-life for disappearance of compound from rat 10% brain homogenate; format: ADME; method in brief: as §1
[3] = Half-life for disappearance of compound from rat whole blood; format: ADME, organism-based; method in brief: as §1
Canis familiaris = organism: Canis familiaris; test: Pseudo first-order rate constant (K) for disappearance of compound from dog whole blood; format: ADME, organism-based, Canis lupus familiaris; method in brief: as §1
Rattus norvegicus [4] = organism: Rattus norvegicus; test: Pseudo first-order rate constant (K) for disappearance of compound from rat 10% brain homogenate; format: ADME
Method in brief: (§2)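 Freshly collected whole blood (rat trunk blood; rabbit) or 10% w/v brain homogenate made in pH 7.4 phosphate buffer (μ = 0.15), prewarmed to 37 °C. Compound added from 8 mM DMSO stock to a final 40 μM. Timed 0.3 mL samples were quenched in 8% DMSO/acetonitrile, centrifuged, filtered and analysed by reversed-phase C8 HPLC-UV. K came from linear regression of log peak height versus time; n=3 animal samples.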

[5] = Pseudo first-order rate constant (K) for disappearance of compound from rat whole blood; format: ADME, tissue-based; method in brief: as §2
Rattus norvegicus [6] = test: Concentration of compound in rat blood after intravenous injection of 20 mg/kg benzyl-penicillin after 1 min; format: functional, organism-based; design: dose 20 mg/kg
Method in brief: (§3)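 Male Sprague-Dawley rats (200-250 g), conscious, received 60 µmol/kg (equimolar to 20 mg/kg benzylpenicillin) by tail-vein injection. Benzylpenicillin K was given in water/ethanol/propylene glycol, and the delivery systems in ethanol:propylene glycol 7:3, at 20 mg/mL. Rats were decapitated at set times (4-6 per point), with trunk blood heparinized and brain, kidney, liver and lung frozen. Benzylpenicillin was measured by disk microbioassay (Bacillus subtilis ATCC 6633) after >5-volume sterile-water dilution or homogenization, against matrix calibration curves; assay limit 0.05 µg/mL.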

Rattus norvegicus [7] = test: Concentration of compound in rat blood after intravenous injection of 20 mg/kg benzyl-penicillin after 10 min; format: functional, organism-based; design: dose 20 mg/kg; method in brief: as §3
Rattus norvegicus [8] = test: Concentration of compound in rat blood after intravenous injection of 20 mg/kg benzyl-penicillin after 20 min; format: functional, organism-based; design: dose 20 mg/kg; method in brief: as §3
Rattus norvegicus [9] = test: Concentration of compound in rat blood after intravenous injection of 20 mg/kg benzyl-penicillin after 3 min; format: functional, organism-based; design: dose 20 mg/kg; method in brief: as §3
Rattus norvegicus [10] = test: Concentration of compound in rat blood after intravenous injection of 20 mg/kg benzyl-penicillin after 5 min; format: functional, organism-based; design: dose 20 mg/kg; method in brief: as §3
Rattus norvegicus [11] = test: Concentration of compound in rat brain after intravenous injection of 20 mg/kg benzyl-penicillin after 1 min; format: functional, organism-based; design: dose 20 mg/kg; method in brief: as §3
Rattus norvegicus [12] = test: Concentration of compound in rat brain after intravenous injection of 20 mg/kg benzyl-penicillin after 3 min; format: functional, organism-based; design: dose 20 mg/kg; method in brief: as §3

| SMILES | half-life [1] | half-life [2] | half-life [3] | K (Canis familiaris) | K (Rattus norvegicus [4]) | K [5] | Concentration (Rattus norvegicus [6]) | Concentration (Rattus norvegicus [7]) | Concentration (Rattus norvegicus [8]) | Concentration (Rattus norvegicus [9]) | Concentration (Rattus norvegicus [10]) | Concentration (Rattus norvegicus [11]) | Concentration (Rattus norvegicus [12]) |
| --- | --- | --- | --- | --- | --- | --- | --- | --- | --- | --- | --- | --- | --- |
| C[n+]1cc(C(=O)NCCOC(=O)C2N3C(=O)C(NC(=O)Cc4ccccc4)C3SC2(C)C)c2ccccc2c1.[I-] (centres undefined) | 13.5 min | 73.4 min | 6 min | 0.051 min⁻¹ | 0.01 min⁻¹ | 0.115 min⁻¹ | – | – | – | – | – | – | – |
| CN1C=c2ccccc2=C(C(=O)NCCOC(=O)C2N3C(=O)C(NC(=O)Cc4ccccc4)C3SC2(C)C)C1 (centres undefined) | 11.4 min | 28.3 min | 0.6 min | 0.062 min⁻¹ | 0.025 min⁻¹ | 1.083 min⁻¹ | 6.6 µg/mL | 1.2 µg/mL | 0.2 µg/mL | 3 µg/mL | 2.5 µg/mL | 0.2 µg/mL | 0.2 µg/mL |
